As a reminder, the inhibition in vivo is the share of the control response that was lost under treatment.

Series [1] has as its system Mus musculus. As to the kind of experiment: Decrease in PEPCK gene expression in db/db mouse liver at 300 mg/kg, po bid for 12 to 13 days by real time RT-PCR analysis. The series is classed as functional, organism-based. Further details: dose 300 mg/kg. The method, boiled down: (§1)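 db/db mice dosed orally twice daily with 300 mg/kg or vehicle for 12-13 days, then fasted overnight and liver removed. Gluconeogenic gene mRNA measured by SYBR-green real-time PCR and expressed as fold change versus vehicle. Mean ± SE, n=7-8; ANOVA with Bonferroni test.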

For series [2], the system named is Mus musculus. Description: Toxicity in C57BL/6J mouse assessed as effect on glucose tolerance at 300 mg/kg, po bid for 13 days by glucose tolerance test. The series is classed as organism-based. Further details: dose 300 mg/kg, route oral. The conditions noted are these: in vivo, 312 h. The method, boiled down:
(§2)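 Male mice, 8 weeks old, dosed orally twice daily with 300 mg/kg in 0.5% methylcellulose, or vehicle, for 13 days (C57BL/6J) or 10 days (db/db). After a 6 h fast, glucose 2 g/kg given ip. Tail-vein blood sampled at set times and plasma glucose measured by glucometer. AUC calculated. Mean ± SE, n=5-8; ANOVA with Bonferroni test versus vehicle.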

The test system of series [3] is Mus musculus. As to the kind of experiment: Toxicity in C57BL/6J mouse assessed as body weight at 300 mg/kg, po bid for 12 to 13 days measured on day 10 (reference value: 23.2 +/-0.4 gms). The series is classed as organism-based. The settings on record: in vivo. Further details: dose 300 mg/kg, route oral.
In series [4] the test system is Mus musculus. Description: Antidiabetic activity in db/db mouse assessed as fasting plasma glucose level at 300 mg/kg, po bid for 12 to 13 days measured on day 12 to 13 (reference value: 106 +/-6 mg/dl). The series is classed as functional.
In series [5] the test system is Mus musculus. As to the kind of experiment: Decrease in glucose-6-phosphatase gene expression in db/db mouse liver at 300 mg/kg, po bid for 12 to 13 days by real time RT-PCR analysis. Further details: dose 300 mg/kg. The series is classed as functional, organism-based. The method, boiled down: as §1
(Real-time PCR tracks product formation cycle by cycle.)

In series [6] the test system is Mus musculus. Description: Toxicity in C57BL/6J mouse assessed as fasting plasma glucose level at 300 mg/kg, po bid for 12 to 13 days measured on day 15 (reference value: 78 +/-6 mg/dl). Further details: dose 300 mg/kg, route oral. The settings on record: in vivo. The series is classed as organism-based.
The subject of series [7] is Mus musculus. As to the kind of experiment: Toxicity in C57BL/6J mouse assessed as serum insulin level at 300 mg/kg, po bid for 12 to 13 days measured on day 15 (reference value: 0.25 +/-0.11 ng/ml). The series is classed as organism-based. Further details: dose 300 mg/kg, route oral. The conditions noted are these: in vivo.
Series [8] has as its system Mus musculus. Description: Toxicity in C57BL/6J mouse assessed as food intake at 300 mg/kg, po bid for 12 to 13 days measured on day 10 (reference value: 3.72 +/-0.23 gms/day). The series is classed as organism-based. Further details: dose 300 mg/kg, route oral. The conditions noted are these: in vivo.
The subject of series [9] is Mus musculus. As to the kind of experiment: Antidiabetic activity in db/db mouse assessed as serum insulin level at 300 mg/kg, po bid for 12 to 13 days measured on day 12 to 13 (reference value: 7.30 +/-1.10 ng/ml). The series is classed as functional.
Series [10] concerns Mus musculus. As to the kind of experiment: Antidiabetic activity in db/db mouse assessed as decrease in HOMA-R index of insulin resistance at 300 mg/kg, po bid for 12 to 13 days. Further details: dose 300 mg/kg. The series is classed as functional, organism-based.
Series [11] has as its system Mus musculus. Description: Toxicity in db/db mouse assessed as body weight at 300 mg/kg, po bid for 12 to 13 days measured on day 10 (reference value: 39.2 +/-0.6 gms). Further details: dose 300 mg/kg, route oral. The series is classed as organism-based. The conditions noted are these: in vivo.
The target of series [12] is T1, Phosphatidylinositol 3,4,5-trisphosphate 5-phosphatase 2 (Rattus norvegicus) (UniProt Q9WVR3).
T1 sequence (whole entry): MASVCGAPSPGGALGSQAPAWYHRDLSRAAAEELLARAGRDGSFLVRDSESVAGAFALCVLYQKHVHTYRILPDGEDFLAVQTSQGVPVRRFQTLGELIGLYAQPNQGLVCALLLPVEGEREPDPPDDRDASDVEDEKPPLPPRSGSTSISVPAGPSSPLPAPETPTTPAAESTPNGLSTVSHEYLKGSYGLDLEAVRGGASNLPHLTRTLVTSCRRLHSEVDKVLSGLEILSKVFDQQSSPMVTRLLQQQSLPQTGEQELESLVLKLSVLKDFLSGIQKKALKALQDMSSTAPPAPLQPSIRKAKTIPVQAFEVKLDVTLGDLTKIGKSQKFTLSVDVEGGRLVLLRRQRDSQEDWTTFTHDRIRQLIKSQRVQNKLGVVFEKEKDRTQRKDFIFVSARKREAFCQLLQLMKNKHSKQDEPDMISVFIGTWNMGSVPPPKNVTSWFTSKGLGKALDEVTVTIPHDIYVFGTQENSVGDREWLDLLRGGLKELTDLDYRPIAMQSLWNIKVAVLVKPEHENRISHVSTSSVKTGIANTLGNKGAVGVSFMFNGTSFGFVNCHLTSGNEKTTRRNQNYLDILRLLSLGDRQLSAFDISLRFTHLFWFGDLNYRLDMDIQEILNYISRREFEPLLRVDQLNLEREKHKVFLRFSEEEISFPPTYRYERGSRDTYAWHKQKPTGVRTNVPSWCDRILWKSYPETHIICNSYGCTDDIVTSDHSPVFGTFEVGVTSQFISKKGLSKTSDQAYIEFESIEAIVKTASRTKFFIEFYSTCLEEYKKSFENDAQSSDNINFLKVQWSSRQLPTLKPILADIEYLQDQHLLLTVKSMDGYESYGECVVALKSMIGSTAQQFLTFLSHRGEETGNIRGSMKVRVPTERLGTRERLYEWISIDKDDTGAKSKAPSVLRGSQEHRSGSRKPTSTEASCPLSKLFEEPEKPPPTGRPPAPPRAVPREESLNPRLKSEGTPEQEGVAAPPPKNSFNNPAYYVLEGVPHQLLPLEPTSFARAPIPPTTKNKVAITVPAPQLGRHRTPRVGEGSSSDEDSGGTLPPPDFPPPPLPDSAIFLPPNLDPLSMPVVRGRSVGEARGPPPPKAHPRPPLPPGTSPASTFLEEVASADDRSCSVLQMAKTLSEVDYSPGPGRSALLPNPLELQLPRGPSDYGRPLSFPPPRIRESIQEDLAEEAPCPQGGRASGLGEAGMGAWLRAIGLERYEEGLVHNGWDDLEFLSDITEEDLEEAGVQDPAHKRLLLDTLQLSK
As to the kind of experiment: Inhibition of SHIP2 in TNF alpha-treated Sprague-Dawley rat cortical neuron assessed as potentiation of insulin-stimulated Akt phosphorylation at Thr308 at 10 uM treated for 15 mins after TNF alpha challenge for 3 days and prior to insulin stimulation measured after 5 mins by Western blot analysis relative to untreated control. A general note: A western blot detects proteins with antibodies after separation by electrophoresis.

Series [13] has as its system Mus musculus. Description: Antidiabetic activity in db/db mouse assessed as decrease in glucose area under curve at 300 mg/kg, po bid for 10 days by glucose tolerance test relative vehicle treated control. The settings on record: 240 h. The series is classed as functional. An outline of the steps: as §2
Series [14] has as its system Mus musculus. As to the kind of experiment: Toxicity in db/db mouse assessed as epididymal white adipose tissue weight at 300 mg/kg, po bid for 12 to 13 days measured on day 12 to 13 (reference value: 1.82 +/-0.1 gms). The series is classed as organism-based. Further details: dose 300 mg/kg, route oral. The settings on record: in vivo.

Activity calls are given as the source filed them. The rule behind the calls is not given here.

For `O=C(Cc1c(F)cccc1F)Nc1cc(OCc2ccc(Cl)cc2)ccn1`, the inhibition entry in the series with Mus musculus [1], in the series on Mus musculus [5] and in the series on Mus musculus [10] was “Active” each time. In addition, the Activity result is “Non-toxic” in the series with Mus musculus [2]; 23.4 g with Mus musculus [3]; 83 mg/dL in the series on Mus musculus [4]; 88 mg/dL in the series on Mus musculus [6]; 0.21 ng/mL in the series on Mus musculus [7]; 3.94 g/day in the series on Mus musculus [8]. Further, the figures for the Activity with Mus musculus [9], in the series with Mus musculus [11] and with Mus musculus [14] were 6.86 ng/mL, 39.4 g and 1.86 g, respectively. Moreover, the fold change (FC) in [12] worked out at 2.2. The inhibition in vivo at 300 mg/kg in the series on Mus musculus [13] was 16%.

As to `C[C@H](NC(=O)c1sccc1OCc1ccc(Cl)cc1)c1ccccc1`, the inhibition entry in the series with Mus musculus [1], in the series with Mus musculus [5] and with Mus musculus [10] was “Active” in each case. In addition, the Activity result with Mus musculus [2] is “Non-toxic”; in the series on Mus musculus [3], 23 g; in the series with Mus musculus [4], 77 mg/dL; in the series with Mus musculus [6], 87 mg/dL; with Mus musculus [7], 0.1 ng/mL; in the series with Mus musculus [8], 4.1 g/day. The values for the Activity with Mus musculus [9], in the series on Mus musculus [11] and with Mus musculus [14] were 9.95 ng/mL, 40.1 g and 1.75 g, respectively. Further, the fold change (FC) in series [12] was 1.5. Further, the inhibition in vivo at 300 mg/kg in the series with Mus musculus [13] was found to be 14%.

For the origin of these results see ChEMBL document CHEMBL2331279, “Rational design and synthesis of 4-substituted 2-pyridin-2-ylamides with inhibitory effects on SH2 domain-containing inositol 5'-phosphatase 2 (SHIP2)” (Eur J Med Chem, 2013).
